Data set [1] is described as follows: Chemical stability of the compound in neutral pH solution. Type of data set: physicochemical.
A short description of data set [2]: Chemical stability of the compound in acidic pH solution. The class given is physicochemical.
Data set [3] in a line: Stability in pH 3.1 solution assessed as half-life at 37 degC. The class given is physicochemical.
Data set [4] can be described thus: Stability in pH 7.4 solution assessed as half-life at 37 degC. The class given is physicochemical.
A short description of data set [5]: Stability in pH 1 solution assessed as half-life at 37 degC. The class given is physicochemical.
The subject of data set [6] is Rattus norvegicus. Kind of data set: Inhibition of paw swelling in Lewis rat adjuvant arthritis model assessed as reduction in hind paw volume at 3 mg/kg, po bid beginning on day 11 post adjuvant challenge by volume displacement plethysmometry method relative to control. The class given is functional. As to conditions: 264 h; call rule not given here. The gist of the method:
(§1)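 Male Lewis rats given complete Freund's adjuvant on day 1; from day 11 compounds dosed orally BID in 0.5 mL vehicle (prodrug as aqueous suspension in 0.75% Methocel, 0.1% Tween 80; parent in PEG 300). Paw volume measured 3 times per week for rest of study; paw swelling inhibition reported.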

Data set [7] is described as follows: Solubility in pH 1.2 solution. As to conditions: buffer.
Data set [8] in a line: Cmax in Sprague-Dawley rat at 100 mg/kg, po after 24 hrs by LC/MS/MS method. The class given is ADME, organism-based. Details: dose 100 mg/kg, route oral. As to conditions: in vivo.
Data set [9] in a line: Bioavailability in Sprague-Dawley rat at 1 mg/kg, po after 24 hrs by LC/MS/MS method. Type of data set: ADME, organism-based. The note with it: in vivo.
Data set [10] is described as follows: AUC in Sprague-Dawley rat at 1 mg/kg, po after 24 hrs by LC/MS/MS method. Type of data set: ADME, organism-based. Set-up: time < 24 hr, dose 1 mg/kg, route oral. As to conditions: in vivo.
For data set [11], the system named is Rattus norvegicus. Kind of data set: Bioavailability in Sprague-Dawley rat at 100 mg/kg, po after 24 hrs by LC/MS/MS method. As to conditions: in vivo. The class given is ADME, organism-based.
A short description of data set [12]: AUC in Sprague-Dawley rat at 100 mg/kg, po after 24 hrs by LC/MS/MS method. Type of data set: ADME, organism-based. The note with it: in vivo. Details: time < 24 hr, dose 100 mg/kg, route oral.
For data set [13], the system named is Rattus norvegicus. Kind of data set: Inhibition of paw swelling in Lewis rat adjuvant arthritis model assessed as reduction in hind paw volume at 1 mg/kg, po bid beginning on day 11 post adjuvant challenge by volume displacement plethysmometry method relative to control. The class given is functional. The note with it: 264 h. The gist of the method:
as §1

Data set [14] in a line: AUC in Sprague-Dawley rat at 10 mg/kg, po after 24 hrs by LC/MS/MS method. Type of data set: ADME, organism-based. As to conditions: in vivo. Details: time < 24 hr, dose 10 mg/kg, route oral.
A short description of data set [15]: AUC (0 to 24 hrs) in Lewis rat adjuvant arthritis model at 1 mg/kg, po bid beginning on day 11 post adjuvant challenge. Type of data set: ADME, organism-based. Set-up: dose 1 mg/kg, time < 24 hr, route oral. The note with it: in vivo.
Data set [16] deals with Rattus norvegicus. Kind of data set: Inhibition of LPS-induced TNFalpha level in Lewis rat at 0.03 to 10 mg/kg, po dosed 1 hr before LPS challenge and measured 90 mins post LPS challenge by ELISA method. The class given is functional. The gist of the method: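 Male Lewis rats (200-250 g) dosed orally 1 h before IP injection of 10ug E. coli O111:B4 LPS in 1.0 mL sterile saline; prodrug as suspension in 0.75% Methocel, 0.1% Tween 80, parent in PEG 300, controls given vehicle. Blood taken 90 min after LPS; serum TNF measured by ELISA; ED50 expressed as parent equivalent.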
In general terms: An ELISA detects its analyte on a solid surface through an enzyme-linked reagent.

Data set [17] in a line: Cmax in cynomolgus monkey at 10 mg/kg, po after 24 hrs by LC/MS/MS method. As to conditions: in vivo. Type of data set: ADME, organism-based, Macaca fascicularis. Set-up: dose 10 mg/kg, route oral.
A short description of data set [18]: Bioavailability in cynomolgus monkey at 10 mg/kg, po after 24 hrs by LC/MS/MS method. Type of data set: ADME, organism-based, Macaca fascicularis. As to conditions: in vivo.
Data set [19] in a line: AUC in cynomolgus monkey at 10 mg/kg, po after 24 hrs by LC/MS/MS method. The note with it: in vivo. Set-up: dose 10 mg/kg, time < 24 hr, route oral. Type of data set: ADME, organism-based, Macaca fascicularis.
Data set [20] has as its system Caco-2. Kind of data set: Drug level in basal side of human Caco2 cells assessed as BMS-582949 level incubated at 37 degC for 2 hrs. As to conditions: caco-2, 2 h. The class given is ADME, cell-based. In a few lines:
(§2)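 Compounds loaded on apical side of Caco-2 monolayers and incubated at 37 °C for 2 h; prodrug, intermediate and parent measured on apical and basal sides.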

A short description of data set [21]: AUC (0 to 24 hrs) in Lewis rat adjuvant arthritis model at 3 mg/kg, po bid beginning on day 11 post adjuvant challenge. The class given is ADME, organism-based. Details: dose 3 mg/kg, time < 24 hr, route oral. As to conditions: in vivo.
Data set [22] in a line: Bioavailability in Sprague-Dawley rat at 10 mg/kg, po after 24 hrs by LC/MS/MS method. Type of data set: ADME, organism-based. The note with it: in vivo.
Data set [23] can be described thus: Cmax in Sprague-Dawley rat at 1 mg/kg, po after 24 hrs by LC/MS/MS method. The class given is ADME, organism-based. Set-up: dose 1 mg/kg, route oral. As to conditions: in vivo.
Data set [24] concerns Caco-2. Kind of data set: Drug level in apical side of human Caco2 cells assessed as BMS-582949 level incubated at 37 degC for 2 hrs. The class given is ADME, cell-based. As to conditions: caco-2, 2 h. The gist of the method: as §2
Data set [25] in a line: Cmax in Sprague-Dawley rat at 10 mg/kg, po after 24 hrs by LC/MS/MS method. Type of data set: ADME, organism-based. Details: dose 10 mg/kg, route oral. The note with it: in vivo.
The nature of data set [26]: Solubility in pH 6.5 solution. As to conditions: buffer.
For data set [27], the system named is Caco-2. Kind of data set: Drug level in apical side of human Caco2 cells incubated at 37 degC for 2 hrs. Type of data set: ADME, cell-based. The note with it: caco-2, 2 h. The gist of the method:
as §2

Data set [28] is described as follows: Chemical stability of the compound in pH 7.4 potassium phosphate buffer at 10 uM incubated for 0.25 hrs by LC/MS/MS method. The class given is physicochemical. The note with it: read-out: Stability. In a few lines: (§3)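 Compound at 10 µM in 89 mM potassium phosphate buffer, pH 7.4, 37 °C, incubated with or without porcine liver esterase; started by compound addition, aliquots at 0, 15, 30, 60 min, acetonitrile added, centrifuged at 4 °C, remaining compound measured by LC/MS/MS.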

A short description of data set [29]: Chemical stability of the compound in pH 7.4 potassium phosphate buffer at 10 uM incubated for 0.5 hrs by LC/MS/MS method. Type of data set: physicochemical. As to conditions: read-out: Stability. The gist of the method: as §3
In data set [30] the target is T1, Liver carboxylesterase (Sus scrofa, UniProt Q29550).
T1 sequence (Q29550 whole entry): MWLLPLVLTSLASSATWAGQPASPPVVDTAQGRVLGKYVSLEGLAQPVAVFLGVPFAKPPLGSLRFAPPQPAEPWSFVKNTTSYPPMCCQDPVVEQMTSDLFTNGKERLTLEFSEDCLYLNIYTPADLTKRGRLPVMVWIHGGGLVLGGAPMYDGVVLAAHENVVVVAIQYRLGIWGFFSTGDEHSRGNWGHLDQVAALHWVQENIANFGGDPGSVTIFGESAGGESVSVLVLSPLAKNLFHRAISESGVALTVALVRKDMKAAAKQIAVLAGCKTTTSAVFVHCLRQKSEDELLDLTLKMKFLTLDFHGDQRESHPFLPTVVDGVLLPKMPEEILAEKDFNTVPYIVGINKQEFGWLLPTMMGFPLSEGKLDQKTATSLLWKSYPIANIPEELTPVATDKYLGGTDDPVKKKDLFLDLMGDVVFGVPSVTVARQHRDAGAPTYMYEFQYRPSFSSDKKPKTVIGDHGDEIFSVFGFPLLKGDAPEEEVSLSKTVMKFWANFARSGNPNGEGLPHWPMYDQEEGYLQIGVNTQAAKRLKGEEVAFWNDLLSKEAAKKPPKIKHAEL
Kind of data set: Stability assessed as porcine liver esterase-mediated drug degradation by measuring compound remaining level in pH 7.4 potassium phosphate buffer at 10 uM incubated for 1 hr by LC/MS/MS. Type of data set: ADME, tissue-based. As to conditions: pig, read-out: Stability. The gist of the method:
(§4)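 Porcine liver esterase with substrate at 10 µM in 89 mM potassium phosphate pH 7.4, 37 °C. Reaction started by adding compound. Aliquots taken at 0, 15, 30 and 60 min and quenched with acetonitrile. After centrifugation at 4 °C, percent remaining quantified by LC/MS/MS.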

Data set [31] in a line: Chemical stability of the compound in pH 7.4 potassium phosphate buffer at 10 uM incubated for 1 hr by LC/MS/MS method. The class given is physicochemical. The note with it: read-out: Stability. The gist of the method:
as §3

The target in data set [32] is T1, Liver carboxylesterase. Kind of data set: Stability assessed as porcine liver esterase-mediated drug degradation by measuring compound remaining level in pH 7.4 potassium phosphate buffer at 10 uM incubated for 0.25 hrs by LC/MS/MS. The class given is ADME, tissue-based. As to conditions: pig, read-out: Stability. In a few lines:
as §4

The target of data set [33] is T1, Liver carboxylesterase. Kind of data set: Stability assessed as porcine liver esterase-mediated drug degradation by measuring compound remaining level in pH 7.4 potassium phosphate buffer at 10 uM incubated for 0.5 hrs by LC/MS/MS. Type of data set: ADME, tissue-based. The note with it: pig, read-out: Stability. The gist of the method: as §4
Data set [34] is described as follows: Chemical Stability of the compound in pH 1 solution. As to conditions: buffer. The class given is physicochemical.

Converted amounts (≈) assume the structure as drawn. A value given as a limit tells only on which side of the number the result lay.

The half-life is the time in which the quantity being followed falls by half. One may read the inhibition in vivo as the relative decrease from the control value, in per cent. In general, solubility refers to how much of the substance goes into solution per volume. The term Cmax denotes the maximum level reached in the sampled fluid or tissue. The term bioavailability denotes the share of a dose that reaches the circulation, judged against a reference dose that is usually intravenous. For orientation: AUC means the area under the concentration-time curve, a measure of exposure.

Regarding `CCCN(C(=O)OCOC(=O)/C=C/C(=O)O)C(=O)c1cn2ncnc(Nc3cc(C(=O)NC4CC4)ccc3C)c2c1C`, the Stability result in data set [1] and in [2] was “Stable” throughout.
Turning to `CCCNC(=O)c1cn2ncnc(Nc3cc(C(=O)N(COP(=O)(O)O)C4CC4)ccc3C)c2c1C.CCN(C(C)C)C(C)C`, the half-life in data set [3] is below 0.25 h; in data set [4], 257 h; in data set [5], below 0.25 h.
As to `CCCNC(=O)c1cn2ncnc(N(COP(=O)([O-])O)c3cc(C(=O)NC4CC4)ccc3C)c2c1C.[Na+]`, the figures for the half-life in data set [3], in [4] and in data set [5] were below 0.25 h, 20 h and below 0.25 h, respectively.
Turning to `CCCNC(=O)c1cn2ncnc(Nc3cc(C(=O)NC4CC4)ccc3C)c2c1C` [BMS-582949], the inhibition in vivo at 3 mg/kg in data set [6] came out at 35%. Also, the figures for the solubility in data set [7] and in data set [26] were 280 µg/mL (≈ 689 µM) and 3 µg/mL (≈ 7.38 µM), respectively. Besides, the Cmax in [8] came out at 3000 nM; in data set [17], 1000 nM; in data set [23] it was 800 nM; in [25], 4300 nM. In addition, the figures for the bioavailability in data set [9], in data set [18] and in data set [22] were 55%, 16% and 31%, respectively. Further, the AUC at 24 h in data set [10] was 4.2 µM·h; in data set [12] it was 3 µM·h; in [14], 23 µM·h; in [15], 6.7 µM·h; in [19], 7.6 µM·h; in [21] it was 25.3 µM·h. For the same molecule, the F in [11] worked out at 4.3%. The inhibition in vivo at 1 mg/kg in [13] is 27%. In [16], the ED50 stood at 0.88 mg. In addition, the Drug uptake result in data set [20] and in data set [24] was “Active” throughout.
As to `CCCN(COP(=O)(O)O)C(=O)c1cn2ncnc(Nc3cc(C(=O)NC4CC4)ccc3C)c2c1C.CCN(C(C)C)C(C)C`, the half-life in [3] was below 0.25 h; in data set [4], 54 h; in [5], below 0.25 h.
Consider `CCCN(C(=O)OCOC(=O)Cc1ccc(O)cc1)C(=O)c1cn2ncnc(Nc3cc(C(=O)NC4CC4)ccc3C)c2c1C`, for which the Drug uptake result in data set [27] is “Active”. The remaining at 0.25 h, 10 µM in data set [28] worked out at 100%; in data set [32], 8.2%. Moreover, the remaining at 0.5 h, 10 µM was found to be 93% in data set [29] and 6.9% in data set [33]. Besides, the remaining at 1 h, 10 µM in data set [30] is 5.8%; in data set [31] it was 75%.
As for `CCCN(C(=O)OCOP(=O)(O)O)C(=O)c1cn2ncnc(Nc3cc(C(=O)NC4CC4)ccc3C)c2c1C`, the Stability entry in data set [1] was “Unstable”; in [34], “Stable”.

For the origin of these results see ChEMBL document CHEMBL3621120, “Discovery of ((4-(5-(Cyclopropylcarbamoyl)-2-methylphenylamino)-5-methylpyrrolo[1,2-f][1,2,4]triazine-6-carbonyl)(propyl)carbamoyloxy)methyl-2-(4-(phosphonooxy)phenyl)acetate (BMS-751324), a Clinical Prodrug of p38α MAP Kinase Inhibitor” (J Med Chem, 2015).
